# ADAM10 inh = ADAM10 inhibition, QFRET primary screen; inhibition, % at 7 µM; recombinant ADAM10, EDANS/DABCYL FRET peptide cleavage, 3 h; O14672; AID 720582; 370,000 compounds, 0.62% hits;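 active = inhibition above a per-campaign cutoff equal to the mean of compounds falling between control-based bounds plus 3 SD, cut at about 20% in these data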;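 note: 0% = DMSO wells while the 100% control is not disclosed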
# CaV13 ICDI inh = Primary screen for inhibitors of IQ motif and Ca2+-dependent inactivation inhibitor domain binding in CACNA1D, Förster resonance energy transfer in living cells, …. HEK cells, CFP/YFP FRET ICDI-IQ, plate reader, 10 min; percent FRET-ratio fall versus neutral wells. inhibition, % at 12.3 µM. 340,000 compounds, 0.098% hits;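 active = mean replicate inhibition of at least 30% and at least 1% of replicates passing that level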;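 note: 0% = median of the neutral control wells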
# CendR NRP1 mod = modulators of CendR peptide binding to human neuropilin-1. FAM-RPARPAR peptide binding to NRP-1, fluorescence polarization. inhibition, % at 25 µM. 360,000 compounds, 0.85% hits;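 active = inhibition or corrected inhibition above about 18%, plus a signal ratio from 0.5 to 1.5, limit read from the data, passing the limit was not always enough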
# FAS-TE inh = FAS thioesterase (human) inhibition; P49327; recombinant FAS-TE, OMFH fluorogenic substrate, fluorescence endpoint; inhibition, % at 15 µM; 360,000 compounds, 0.67% hits; AID 602261;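 active = compounds whose normalised, plate-corrected inhibition of enzyme fluorescence in the single-dose primary screen is 50% or more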;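 note: 0% = DMSO with enzyme and 100% = substrate without enzyme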
# Target sequence (P49327 whole entry, looked up): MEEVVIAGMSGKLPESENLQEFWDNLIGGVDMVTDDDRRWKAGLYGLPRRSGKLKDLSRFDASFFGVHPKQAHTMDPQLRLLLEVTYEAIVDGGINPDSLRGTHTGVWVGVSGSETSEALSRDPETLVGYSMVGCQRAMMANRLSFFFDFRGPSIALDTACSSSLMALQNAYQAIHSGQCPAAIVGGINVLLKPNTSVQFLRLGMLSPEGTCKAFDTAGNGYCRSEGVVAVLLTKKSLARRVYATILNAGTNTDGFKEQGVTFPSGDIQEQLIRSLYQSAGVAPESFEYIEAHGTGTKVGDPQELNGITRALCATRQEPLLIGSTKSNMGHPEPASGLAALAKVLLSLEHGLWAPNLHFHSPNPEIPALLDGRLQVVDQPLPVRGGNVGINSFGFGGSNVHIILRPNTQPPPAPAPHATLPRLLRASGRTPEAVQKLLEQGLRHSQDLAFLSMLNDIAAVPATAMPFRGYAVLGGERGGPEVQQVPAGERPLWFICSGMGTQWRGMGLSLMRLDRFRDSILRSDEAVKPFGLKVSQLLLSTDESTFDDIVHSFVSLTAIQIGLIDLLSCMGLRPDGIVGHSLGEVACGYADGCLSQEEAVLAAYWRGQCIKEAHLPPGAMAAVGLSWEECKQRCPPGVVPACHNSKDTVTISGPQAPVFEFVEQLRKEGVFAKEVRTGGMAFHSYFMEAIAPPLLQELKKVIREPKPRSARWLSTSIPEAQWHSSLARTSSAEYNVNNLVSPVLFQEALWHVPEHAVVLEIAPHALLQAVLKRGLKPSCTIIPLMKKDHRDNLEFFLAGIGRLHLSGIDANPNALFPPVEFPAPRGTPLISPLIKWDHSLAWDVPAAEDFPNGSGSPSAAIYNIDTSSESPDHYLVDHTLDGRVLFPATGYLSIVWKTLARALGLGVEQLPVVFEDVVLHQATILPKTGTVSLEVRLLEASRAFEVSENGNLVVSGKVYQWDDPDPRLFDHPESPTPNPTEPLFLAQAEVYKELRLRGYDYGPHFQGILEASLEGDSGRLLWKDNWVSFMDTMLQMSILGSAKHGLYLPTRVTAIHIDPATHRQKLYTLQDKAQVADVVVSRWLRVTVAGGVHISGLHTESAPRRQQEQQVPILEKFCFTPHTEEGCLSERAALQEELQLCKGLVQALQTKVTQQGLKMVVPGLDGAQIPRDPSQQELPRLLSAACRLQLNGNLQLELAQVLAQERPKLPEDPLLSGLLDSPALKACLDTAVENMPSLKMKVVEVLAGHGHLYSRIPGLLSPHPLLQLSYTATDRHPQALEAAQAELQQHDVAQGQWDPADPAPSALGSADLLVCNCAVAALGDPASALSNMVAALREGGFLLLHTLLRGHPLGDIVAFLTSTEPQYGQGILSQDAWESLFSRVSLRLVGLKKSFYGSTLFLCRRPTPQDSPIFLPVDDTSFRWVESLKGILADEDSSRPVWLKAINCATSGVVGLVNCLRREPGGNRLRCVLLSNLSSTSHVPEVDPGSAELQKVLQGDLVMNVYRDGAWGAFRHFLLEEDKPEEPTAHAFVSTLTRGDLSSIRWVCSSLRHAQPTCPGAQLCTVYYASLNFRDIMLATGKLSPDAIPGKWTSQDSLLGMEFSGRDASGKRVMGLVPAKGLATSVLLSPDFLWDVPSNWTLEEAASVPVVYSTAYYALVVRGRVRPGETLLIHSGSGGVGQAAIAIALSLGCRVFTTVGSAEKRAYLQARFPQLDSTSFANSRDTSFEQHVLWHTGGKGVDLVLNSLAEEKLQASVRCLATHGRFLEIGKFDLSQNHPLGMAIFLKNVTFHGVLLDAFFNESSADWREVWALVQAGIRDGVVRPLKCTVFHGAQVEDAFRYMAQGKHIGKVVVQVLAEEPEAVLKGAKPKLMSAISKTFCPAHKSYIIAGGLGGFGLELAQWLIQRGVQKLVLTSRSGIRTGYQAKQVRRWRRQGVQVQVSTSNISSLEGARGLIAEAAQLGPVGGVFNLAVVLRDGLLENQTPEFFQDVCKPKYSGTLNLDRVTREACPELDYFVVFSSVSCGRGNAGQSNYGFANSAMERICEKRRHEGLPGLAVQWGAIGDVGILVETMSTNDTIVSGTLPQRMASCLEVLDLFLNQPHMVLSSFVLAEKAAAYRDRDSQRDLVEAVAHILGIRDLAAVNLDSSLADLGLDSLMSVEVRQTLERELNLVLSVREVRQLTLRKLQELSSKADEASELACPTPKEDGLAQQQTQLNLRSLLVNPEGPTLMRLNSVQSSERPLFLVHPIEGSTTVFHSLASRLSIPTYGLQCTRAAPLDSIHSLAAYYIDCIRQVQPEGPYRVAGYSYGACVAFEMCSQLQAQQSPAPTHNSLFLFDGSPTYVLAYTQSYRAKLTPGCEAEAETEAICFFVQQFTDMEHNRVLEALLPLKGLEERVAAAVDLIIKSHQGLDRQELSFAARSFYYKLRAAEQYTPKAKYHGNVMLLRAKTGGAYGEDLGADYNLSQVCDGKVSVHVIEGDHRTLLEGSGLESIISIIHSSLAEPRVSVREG
# ADAM17 inh = inhibits human ADAM17 | 370,000 compounds, 0.83% hits | recombinant ADAM17, EDANS/DABCYL FRET peptide cleavage | P78536 | inhibition, % at 6.95 µM | AID 720648;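 active = inhibition above the mean of compounds lying between control limits plus 3 SD, set per campaign, cut at about 8.5% in these data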;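 note: 0% = DMSO-only wells as the low control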
# Arrestin-AP2 inh = blocks beta-arrestin peptide binding to AP2 adaptin; 340,000 compounds, 0.31% hits; FITC-arrestin peptide / GST-AP2 beads, flow cytometry; AP2 beta2 appendage carries R879A mutation; inhibition, % at 10 µM; AID 504490;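 active = inhibition above a set limit, near 3 SD of compounds lacking own fluorescence, cut at about 54% in these data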;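 note: plate controls were DMSO wells for no effect and 5 µM unlabelled arrestin peptide for full effect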
#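 Material – AP2 appendage R879A on GSH beads · Buffer or medium – PBS with 0.05% Tween 20 and 0.1% BSA · Probe or stimulus – fluorescein-tagged arrestin peptide at 50 nM final · Incubation – compound with beads 12 min RT, then probe 1 h RT · Detection – high-throughput flow cytometry of beads, ex 488, em 535 nm · Evaluation – percent response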
# Active calls of the source: *; i = inactive; ? = inconclusive; . = no result given; + = active, no number. Compounds with a hit are over-represented: about 2.9% of the library has one in this group of screens.
SMILES,ADAM10 inh,CaV13 ICDI inh,CendR NRP1 mod,FAS-TE inh,ADAM17 inh,Arrestin-AP2 inh
Cc1ccc(C)c(S(=O)(=O)Nc2ccc(C(=O)NCCCN(C)C)cc2)c1,-12.1,-12.6,5.9,-8.2,-5.0,.
COc1ccccc1CCn1cnc(-c2cccc(F)c2)c1CC(C)C,9.9,-4.3,.,.,1.2,.
CCOC(=O)C1CCN(C(=O)c2ccc3c(Cl)c4c(nc3c2)CCCC4)CC1,1.3,-1.9,11.9,42.8,-2.5,21.3
CC(=O)Nn1cnc2c(c1=O)C1(CCCC1)Cc1ccccc1-2,-8.0,-4.8,2.9,-12.9,-4.1,2.9
COC(=O)c1cc2c(C)nn(-c3ccccc3)c2s1,-27.3,-5.5,31.0*,10.1,-14.3,0.4
CCc1ccccc1OCC(=O)Nc1cc(S(=O)(=O)N(CC)CC)ccc1N1CCOCC1,-2.0,-2.1,0.1,29.4,1.4,-6.5
COCCn1c(Cc2ccccc2)nnc1SCC(=O)NC1CC1,-3.1,-3.2,24.9*,-6.6,-5.8,22.1
CCCc1nc2c(=O)n(C)c(=O)nc-2n(C)n1,0.0,1.9,14.2,3.5,-5.9,14.2
COC(=O)CC1C(=O)NCCN1C(=S)Nc1ccc(F)cc1 (stereo not given),-10.2,-2.6,36.1*,6.8,-2.1,8.1
COC(=O)C1=C(C)N(Cc2ccccc2C(F)(F)F)C(=NCc2ccc3c(c2)OCO3)NC1c1cccc(C(F)(F)F)c1 (stereo not given),4.6,-11.5,.,.,3.0,.
CC12CCC(=O)N1C(C(=O)NCCc1ccc(F)cc1)CS2 (stereo not given),-20.5,.,-4.0,-9.2,-3.0,0.5
O=c1oc(Nc2ccccc2F)nc2ccccc12,-33.6,-5.2,36.9*,-3.1,-16.5,0.7
O=C(c1cc2cc(Cl)ccc2o1)N1CCCCCC1,-8.2,.,3.8,5.4,-1.3,1.1
Cc1ccc(OCC(=O)c2cc(C)c(C)cc2C)c([N+](=O)[O-])n1,-10.6,.,-14.5,1.8,-0.5,0.4
CN1C(=O)c2ccccc2CC12c1ccccc1C(=O)N2C (stereo not given),-2.2,-4.8,-8.9,-9.8,-3.0,.
C=C(C)Cn1c(SCC(=O)O)nnc1-c1ccccc1,-11.1,-9.2,27.8*,-8.0,-5.3,4.7
c1ccc(SCCc2ccncc2)cc1,-1.1,.,1.6,-6.4,-0.9,2.1
CCCn1c(=N)c(S(=O)(=O)c2ccccc2)cc2c(=O)n3ccccc3nc21,-269.1,129.5*,-4.4,20.6,-96.3,30.4
CN(C)c1ccc(N=Cc2nc(-c3ccccc3)oc2OC(=O)c2cccc(Cl)c2)cc1,3.7,-8.2,28.3*,0.9,-0.8,7.4
O=C(Cn1c(=S)[nH]c2ccccc21)c1ccccc1,-1.5,-4.6,32.8*,-7.5,1.4,-13.9
Cc1cc(NC(=O)COC(=O)c2cnccn2)ccc1Br,-11.8,-5.9,13.7,-1.3,-2.6,-2.2
O=C(CN1C(=O)c2ccccc2C1=O)N1CCN(S(=O)(=O)c2ccccc2)CC1,-11.1,-2.6,10.9,-1.2,-2.3,3.5
CCOC(=O)c1c(C)[nH]c(C)c1S(=O)(=O)NCCc1ccc(SC)cc1,8.3,-2.1,12.6,2.7,1.9,9.4
COc1ccc(C2CC(c3ccc([N+](=O)[O-])cc3)=NN2C(=O)c2ccccc2)cc1OC (stereo not given),8.8,-6.9,8.2,20.6,3.0,-2.6
Cc1cccc(C)c1N(CC(O)Cn1c2ccccc2c2ccccc21)S(C)(=O)=O (stereo not given),14.3,-4.0,8.5,27.0,5.5,-2.9
SMILES,ADAM10 inh,CaV13 ICDI inh,CendR NRP1 mod,FAS-TE inh,ADAM17 inh,Arrestin-AP2 inh
O=C(Cn1c(=O)oc2cc(S(=O)(=O)N3CCCC3)ccc21)Nc1ccccn1,-14.0,-5.3,3.3,-2.3,-1.6,.
Cc1ccc(NC2=CC(=O)CCC2)cc1C,-96.6,-5.2,46.3*,-4.4,-19.3,1.0
CCCCNC(=O)C1(C)CCN1C(=O)c1cc2ccccc2s1 (stereo not given),8.0,-3.7,12.9,-7.1,3.7,.
Cc1ccc(CN2C(=O)CCC2C(=O)NC2CC2)cc1 (stereo not given),4.9,.,26.5*,-2.3,-0.4,-5.0
CCOC(=O)C1CCN(S(=O)(=O)c2ccc3c(c2)CCN3C(=O)C2CCC2)CC1,.,.,22.2*,11.6,.,-3.9
CC1CN(Cc2c(O)ccc3c(=O)c(-c4ccccc4)coc23)CC(C)O1 (stereo not given),i,-6.6,37.7*,-6.5,-354.3,4.5
CCOC(=O)C1=C(C)NC(=O)NC1c1cc(Br)c(O)c(OC)c1 (stereo not given),-2.1,.,7.6,-3.1,-5.0,1.2
COC(=O)[C@]12C[C@H](CC(=O)NCc3cccs3)C(=O)N(CCc3ccc(OC)c(OC)c3)C1=C[C@H](COCc1ccccc1)O[C@@H]2C,6.5,.,.,.,2.4,.
CC(=O)Nc1cccc(-c2ccnc3c2CC(C(=O)NCc2cccc(Cl)c2)O3)c1 (stereo not given),-9.8,45.2*,-3.0,-0.6,0.2,.
Cc1ccc(-c2cc(C(=O)NN=Cc3cccc(Oc4ccccc4)c3)[nH]n2)cc1C,13.2,.,.,.,6.5,.
COc1ccc(NC(=O)C2Cc3c(-c4cccc(NC(C)=O)c4)ccnc3O2)cc1 (stereo not given),-1.6,-5.0,-8.2,-0.9,-3.6,.
O=C(NCc1ccccc1)c1nc[nH]c1C(=O)N1CCN(c2ccccc2)CC1,8.4,2.8,30.1*,-6.8,3.0,-12.8
CCCCNC(=O)C[C@H]1C[C@@]2(C(=O)OC)C(=C[C@H](COCc3ccccc3)O[C@@H]2C)N(CCc2ccc(OC)c(OC)c2)C1=O,-1.1,.,.,.,-0.9,.
O=C(O)c1ccc(-c2nc(-c3ccccc3Cl)cs2)cc1,-42.8,-3.5,13.3,0.2,-11.1,4.6
COC(=O)c1c(Cl)c2n3ccccc3c(C)c(-c3ccccc3)c-2c1C(=O)OC,-37.4,-5.1,38.5*,-10.2,-6.6,3.0
CCN(CC)c1ccc2c(C)c(Cl)c(=O)oc2c1,i,+,-2.3,16.5,-324.8,11.1
COc1ccc(-c2ccc(N3C(c4cc(OC)cc(OC)c4)=Cc4ccc(OC)cc4C3CC(C)=O)cc2)cc1 (stereo not given),-10.4,-8.2,-3.6,16.8,-2.3,.
COc1ccc(-c2csc(Nc3cccnc3)n2)cc1,-3.4,.,24.8*,-3.9,-0.9,-8.4
NC1=NC[C@@H](Cc2ccc(O)cc2)N1CCCCC1CCCCC1,-0.5,?,30.9*,-29.7,2.0,-1.1
Cc1csc(SCC(=O)Nc2cccc(S(=O)(=O)N3CCCC3)c2)n1,-1.6,.,26.0*,-3.0,0.0,-4.0
O=C(O)c1ccc(CSc2ccccn2)cc1,0.9,-2.5,9.9,-5.0,2.8,-2.1

# Screening data deposited in PubChem by several laboratories.
